According to publication PMC7614726 (ACS chemical neuroscience, 2020):

Legend:
[1] = system: acetylated α-tubulin in human whole blood lymphocytes; experiment: Human whole blood assay, acetylated α-tubulin by flow cytometry; type: cell-based; conditions: 10 and 30 μM
Method in brief: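 Whole blood from healthy volunteers (25 μL) was mixed with compound diluted in RPMI 1640/10% FBS, with 0.1% DMSO final in controls. Incubation was 30 min at 37°C/5% CO2, then 3.5 h more after adding medium. Cells were lysed/fixed 10 min at room temperature and permeabilised 20 min on ice. Staining used AF647-labelled anti-acetylated α-tubulin or isotype control, 20–30 min on ice. Flow cytometry used a lymphocyte gate.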

[2] = Precipitation on addition to culture medium; type: physicochemical; conditions: culture medium (RPMI 1640, 10% FBS)
wild-type SCG neurons = experiment: Axonal transport of mitochondria in dissociated wild-type SCG neurons; type: cell-based, mouse; conditions: 100 nM T-3796106, 250 nM T-3793168, 1 μM Tubastatin A, 24 h
[3] = system: SCG neurons expressing HSPB1^S135F; experiment: Axonal transport of mitochondria in SCG neurons expressing HSPB1 S135F; type: cell-based, mouse; conditions: 24 h, 100 nM T-3796106, 250 nM T-3793168, 1 μM Tubastatin A
Method in brief: (§1)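 Medium contained NGF, 10% FBS and 4 μM aphidicolin. Nuclei were microinjected with mutant human HSPB1 plus mito-EGFP (total DNA ≤0.05 μg/μL). Controls got DMSO. Spinning-disk confocal at 37°C/5% CO2, […], frames 1 s apart for 2 min, 4–5 neurons per dish. Difference Tracker counted moving particles per 1000 pixels.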

[4] = system: SCG neurons expressing HSPB1^P182L; experiment: Axonal transport of mitochondria in SCG neurons expressing HSPB1 P182L; type: cell-based, mouse; conditions: 100 nM T-3796106, 250 nM T-3793168, 1 μM Tubastatin A
Method in brief: as §1

Row | Structure (SMILES) | Levels of acetylated a-tubulin at 10 versus 30 μM [1] | Concentration showing some precipitate when added in the culture medium [2] | Number, average and maximum velocity of axonally transported mitochondria (wild-type SCG neurons) | Average and maximum speed of mitochondria movement [3] | Rescue of anterograde mitochondrial transport (number of moving mitochondria) [3] | Effect on mitochondrial movement [4]
1 | O=C(CCCCCCNC(=O)c1cnc(N(c2ccccc2)c2ccccc2)nc1)NO [ACY-1215] | almost the same | 300 µM |  |  |  | 
2 | CN1CCc2c(c3ccccc3n2Cc2ccc(C(=O)NO)cc2)C1 [Tubastatin A] | almost the same |  | no significant change | unaffected by any of these treatments | rescue of anterograde axonal transport | no effect on mitochondrial movement
